Data reported in the EternaBench riboswitch data.

System: MS2 coat protein
Experiment: apparent Kd, MS2 coat protein; higher = weaker binding; RNA-MaP array; FMN 200 µM where present
Outline: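 Green signal from SNAP-549-labelled MS2 coat protein was normalised to red-channel RNA signal and to the median Fmax of control clusters. The protein was titrated from 0.7 or 1.5 nM, doubling to 3 µM, without and then with constant ligand, over designs transcribed by stalled E. coli RNA polymerase on Illumina sequencing-chip clusters, in 100 mM Tris-HCl pH 7.5, 80 mM KCl, 4 mM MgCl2, BSA, DTT, yeast tRNA and Tween-20. The apparent Kd is the median of filtered per-cluster binding-curve fits.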

[1] = designed as: ON switch for flavin mononucleotide, no ligand
[2] = ligand present: flavin mononucleotide, designed as: ON switch for flavin mononucleotide
[3] = designed as: OFF switch for flavin mononucleotide, no ligand
[4] = ligand present: flavin mononucleotide, designed as: OFF switch for flavin mononucleotide

| Sequence | apparent Kd [1] [nM] | apparent Kd [2] [nM] | apparent Kd [3] [nM] | apparent Kd [4] [nM] |
| --- | --- | --- | --- | --- |
| GGUACCAUCACAGGAUAUGCUUUUCUUUGGGAAGCAGAAGGGUGUAACAUGAGGAUCACCCAUGUGGUGCCAGGGCGUGAGCCC | 182 | 14.7 |  |  |
| UGUUGUAUUACAGGAUAUCUAUUAUUUGUAUUUAGAGAAGGGUAUUCACAUGAGGAUCACCCAUGUAUAUACGAGGAAGUUGUG | 61.3 | 58.6 |  |  |
| GCACAUGGCAUAGGAUAUAGAACUAUACAUUAUAUAGGUAGUGUCACAACACUAGAAGGAUGAAACAUGAGGAUCACCCAUGUA | 14.9 | 12.2 |  |  |
| CGCCGCACCAGCCGGCGGCAGGGUCAGGAUAUACAUGAGGAUCACCCAUGUGAACGGUGCCCAAUGUAGAAGGGACGAAGAGAC |  |  | 20.5 | 32.6 |
| UUAAAUCAUGUAGGAUAUGCAUGGCGAAGCUACGCAGAAGGACAUGAGGAUCACCCAUGUUAUAGCGACCAAGUAAGGUUGCAA |  |  | 91.6 | 197 |
| GUCGAGUGAGGAUAUUGAAUCGGUGGCAGACCACACGAGCUCGAGAAGGCACAUGAGGAUCACCCAUGUGGGUC |  |  | 28.1 | 41.6 |
| ACAUGAUAUGUAGGAUAUCACAACUUGUGUUAUAAAAUUGUAAUUUAGGAUUGAGAAGGACAUUUACAUGAGGAUCACCCAUGU |  |  | 17.6 | 13.3 |
| AAUUUGUGAAAAUUACAUGAGGAUCACCCAUGUUAGGGAAUGCAGGAUAUGUGGUUUAUUAUUUUACAGAAGGGCAAUAAUUUU | 95.9 | 53.6 |  |  |
| AAAUAAUUGUCAGGAUAUGGCAUGUAGACGAUGCCAGAAGGGACAUGAGGAUCACCCAUGUUGCUCAACACUGGGAGACGUAAG |  |  | 133 | 273 |
| CCCUCACAUGAGGAUCACCCAUGUCAGGAUAUCUCACAUCGGCCUUAGGCCAAUGUCAAGAGAAGGGACGUAUC |  |  | 22.3 | 33.9 |
| UAUGUAUUCGUAGGAUAUCCGUCGCCACCGUGUGGAGAAGGACGAACAUGAGGAUCACCCAUGUAUCAUGGUGUAGACACUUUC |  |  | 126 | 183 |
| AGAAACUACGAGAAGGACAUGAGAACCUUCAAUUACAUGAGGAUCACCCAUGUAGGAUAUCGUAGUUUCAGGAUCGUGAGAUCA |  |  | 12.7 | 86 |
| CGGGAGUCAGGAUAUACGGUCAUGUCGCCAGAUGUCAUGGUACAUGAGGAUCACCCAUGUAGAAGGGAGGAGAU |  |  | 75.7 | 136 |
| ACAAGAUCAGGAUAUACAUGAGGAUCACCCAUGUAUAUAAAAAAAAAACUUUCUUCAUGUAGAAGGGAUCUUGU |  |  | 17.4 | 46 |
| CGCUACAGCCAGAAGGACAUGAGGAUCACCCAUGUAGGAUAUGGGAGACACAGUCCCGUGUAGAGAAACUACGCUACUGUAGCG | 679 | 464 |  |  |
| AAUAAAUAGGAGGAUAUCGUAUCGGAAACGAUACGAGAAGGUCUAACAUGAGGAUCACCCAUGUUCCUCAAUAA |  |  | 33.1 | 95.8 |
| GCUGGACAAGGAUAUACAAUCGUGCUUCGGCACGUAAGGUCACAUGAGGAUCACCCAUGUAGAAGGUGUCCAGC |  |  | 23.8 | 157 |
| AGUAUGCACGCAGGAUAUACAUGAGGAUCACCCAUGUGGAACAGUGUAGUAUUAGUUGAUCCUCAGUAGAAGGGCGGUCGAAAU |  |  | 82.5 | 55.6 |
| GCACUGGAUGUAGGAUAUCAGGACGAUAAGUCCUGAGAAGGACAUGAGGAUCACCCAUGUAAAACUCAACCAGUGCAUAAUAUA |  |  | 14.5 | 18.5 |
| GGAUCGAUGUAGAAGGCUGUCUUAAAAUAGGACAGAGGAUAUACAUGAGGAUCACCCAUGUACUCCUUUAAAAUGAUCCAAAUA |  |  | 5.81 | 9.65 |
| GGAUGACAAAGUCAUCCAAAUCGAACAUGAGGAUCACCCAUGUAGGAUAUGCAACUCAAAGAGUUGCAGAAGGACAUGUGCUUU |  |  | 40.9 | 172 |
| CGUUAUUCAGGAUAUGGUGUGUUAUACAUGAGGAUCACCCAUGUAGAUCCUGGUUAGGCCUCAGAAGGGAAUGUUC |  |  | 165 | 145 |
| CCACUGUCAGGAUAUCGUGCAUAAGCGUUUACAUUUAUGUGCGAGAAGGGACAUGAGGAUCACCCAUGUAAACG |  |  | 417 | 653 |
| GAUCCACAUGAGGAUCACCCAUGUGAGGAUAUGAUACUAUGUACUUCGGUACAUAGUAUCAGAAGGCAUAUGAA |  |  | 42 | 196 |

| Sequence | apparent Kd [1] [nM] | apparent Kd [2] [nM] | apparent Kd [3] [nM] | apparent Kd [4] [nM] |
| --- | --- | --- | --- | --- |
| UCAUAUUUACAAGGAUAUCAAUUAUUUAUACAUCCUACAUGAGGAUCACCCAUGUUAAUAUAUUUUGAGAAGGUGUAUUGUCGG | 32.1 | 31.2 |  |  |
| AAAUAAACUACCAUAAUAUCCUCACAUGAGGAUCACCCAUGUCAGGAUAUUUGUCCUAAAAGGACAGAGAAGGGACGUGGUAGA |  |  | 5.43 | 11.1 |
| CGUAUACAUGAGGAUCACCCAUGUGAGGAUAUGCUUUAUUAUUAUUAUUAUUAUUGUUGCAGAAGGUACAUUGC |  |  | 23.5 | 18.2 |
| AUAAACGCAGGAUAUACAUGAGGAUCACCCAUGUCCGCGCUUGUUGCGGGCACCUGAUGUAGAAGGGCGGGCGC |  |  | 214 | 184 |
| GUGCUCGUGUGAGGAUAUGCCGCCGUUUCGGCUGCAGAAGGUGCUACGUUACAUGAGGAUCACCCAUGUCUCUGUUGUUUCGUG | 21 | 21.4 |  |  |
| UAUGUGUCAGGAUAUUGUUAGUUUAGUUGUUUGUAUUAGUUCGAGAAGGGACAUGAGGAUCACCCAUGUUGUUU |  |  | 30.9 | 28.6 |
| CGAAACUACGAGAAGGACAUGUGGUCCUUCAGUUACAUGAGGAUCACCCAUGUAGGAUAUCGUAGUUUCAGGAUCGUGAGAUCA |  |  | 37.4 | 7 |
| ACGCAGCUAGGUGAGGAUAUCGGUGGUAAAACAUGAGGAUCACCCAUGUCCGAAGCUCGGACUUCCGAGAAGGCGCCCGGCUGCA | 122 | 15.7 |  |  |
| CUCACGUUAGUAGGAUAUCCGACAUGAGGAUCACCCAUGUCACUACGCCGAUAGGGAAGGUGUAAGGAGAAGGGCUGAUAAAUA | 124 | 92.9 |  |  |
| CGAGUACAUGAGGAUCACCCAUGUAAUGAAUUGUCAGGAUAUGGAGAUUGAUGACAUGCGCCAGAAGGGACAUCUG | 49.7 | 40.8 |  |  |
| CAGUACUGAGGAUAUACAUGAGGAUCACCCAUGUAUUCCAGCUAGGAAACUAGCACAUGUAGAAGGCAGUACUG |  |  | 14.2 | 31.1 |
| CAAUUGGCACAGAAGGGUGACAUGAGGAUCACCCAUGUAGCGUGGCAUUCAGGAGGAGCCACGCCACAGGAUAUGUGCGGGCAC | 107 | 155 |  |  |
| AAAGGCCAAGGAUAUACAUGAGGAUCACCCAUGUCGAGUCCCGGGCAUGUAAGUUGGUGUAGAAGGUGGAAGAA |  |  | 13.4 | 13.5 |
| CGAGUACAUGAGGAUCACCCAUGUUAUGAAUUGUCAGGAUAUGGGUAUUGGUGACAUGCGCCAGAAGGGACGUCUG | 232 | 124 |  |  |
| AAAAGGUUAGGAUAUGCCCGCCGGGUGGGAAGGCCGGGUGGGUAGAAGGGACAUGAGGAUCACCCAUGUAUAAA |  |  | 47 | 19.9 |
| AGAUGACAAAGUCAUCUCUGACAGACAUGAGGAUCACCCAUGUAGGAUAUACUACUCAAAGAGUAGUAGAAGGACAUGUGUCUU |  |  | 33 | 95.7 |
| CCGUUCUGAGGAUAUCCACCCUCAUACAUGAGGAUCACCCAUGUUCACCCUUGGGUUCCCGGAGAAGGCAGUUUUC |  |  | 232 | 467 |
| GUAGUGUAUGUAGGAUAUGUGAAGCAAAGCUUCACAGAAGGACAUGAGGAUCACCCAUGUAUUGCAGUCAGCAAUCUGACUGCU |  |  | 41 | 145 |
| GGAUAGGACAGAGGAUAUACGUGCUAGAGAUACUAGCAAAAUUUCCUCACAUGAGGAUCACCCAUGUAGAAGGCUGUCCCAUCG |  |  | 15.3 | 327 |
| AGAGAAUAGGUAGGAUAUCUUAAUAGAAAGAAUAGAGAAGGACCACAUGAGGAUCACCCAUGUGAAGUCUUGAGACUACAUGGU |  |  | 18.1 | 22.9 |
| UUCAGACAUGAGGAUCACCCAUGUGAGGAUAUGAUGCGAUCGUCGAAAGACGAUAGCAUCAGAAGGCACGUAUG |  |  | 82.9 | 135 |
| UGGUACAUCGGAGGAUAUCAUGUAGAGACAUGAGGAUCACCCAUGUCGAUGGAGACAUCGGAGAUUGAGAAGGCCGAUGUACCU | 109 | 22.2 |  |  |
| GGUUGUCAAAGACAACCUUAACGAACAUGAGGAUCACCCAUGUAGGAUAUGCUACUCAAAGAGUAGCAGAAGGACAUGUGUCUU |  |  | 30.8 | 156 |
| CUCUUGUGAGGAUAUCAGUAGUAAAAAAAUAAAAUUACUACUGAGAAGGCACAUGAGGAUCACCCAUGUGACUU |  |  | 26.2 | 30.5 |
